# MIN6 prolif = inducers of beta-cell replication in MIN6 cells | MIN6 cells proliferation, ATPlite luminescence, 48 h; cells starved in 0.2% serum; 100% = growth in 10% serum | proliferation, % at 10 µM | hit rate 0.29% among 330,000 | AID 2380;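 active = compounds whose signal lies at least 3.5 SD above the mean of all wells on their plate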
# V-ATPase pH = yeast V-ATPase proton transport regulation by pHLuorin; S. cerevisiae, pHLuorin cytosolic pH fluorescence; response, % at 10 µM; AID 504577; hit rate 0.37% among 350,000; in the data active = response mostly above about 7.3%, no sharp cut-off; inactive = mostly below about 5.4%; also: actives read high
# CR mimetic SO = yeast age-related superoxide inhibition as caloric restriction mimetic | S. cerevisiae aged cells, superoxide DHE fluorescence; stronger effect = lower value | superoxide response (% of plate mean), % at 10 µM | hit rate 0.18% among 330,000 | AID 2690;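 active = superoxide response under a set limit, about three screen SD below normal, cut at about 65% in these data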;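 also: yeast aged for seven days with compound at 30 °C before DHE staining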
# T cell HTS = T cell immune modulators affecting CD8 T cell-vesicle binding | hit rate 0.068% among 330,000 | response (vesicle binding), % at 7 µM | AID 2052 | 2C CD8+ T cell-vesicle binding, flow cytometry; stronger effect = lower value;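 active = response, share of CD8 T cells binding vesicles, and their 90th percentile fluorescence all below set limits, cut at about 80% in these data, passing the limit was not always enough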;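 also: values below 100% mean blocked vesicle binding to the CD8+ T cells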
#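 incubation = binding step 1.5 h, 37 °C, antibody labelling 20 min, ice | test system = 2C mouse CD8+ T cells | read-out basis = percent CD8+ FL2 mean versus row control | controls = Peptide-free naked vesicles (low) and QL9 vesicles with 0.7% DMSO vehicle (high) | detection = flow cytometry of vesicle-bound cells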
# Rce1 inhib = blocks yeast Ras-converting enzyme; hit rate 0.27% among 290,000; calls only; Q03530; yeast membranes, quenched prenylated peptide cleavage fluorescence;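 active = fall in fluorescence gain of 50% or more versus controls, with final raw signal at or below 3038400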
# proKLK7 act = activators of human kallikrein-7 zymogen; P49862; purified proKLK7, EDANS-DABCYL substrate fluorescence; 100% is mature enzyme control, 0% vehicle; activation, % at 7 µM; hit rate 0.9% among 370,000;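 active = activation above the mean of all tested compounds plus 3 SD, computed per campaign excluding outliers beyond control limits, cut at about 13% in these data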
# Target sequence (P49862 whole entry, looked up): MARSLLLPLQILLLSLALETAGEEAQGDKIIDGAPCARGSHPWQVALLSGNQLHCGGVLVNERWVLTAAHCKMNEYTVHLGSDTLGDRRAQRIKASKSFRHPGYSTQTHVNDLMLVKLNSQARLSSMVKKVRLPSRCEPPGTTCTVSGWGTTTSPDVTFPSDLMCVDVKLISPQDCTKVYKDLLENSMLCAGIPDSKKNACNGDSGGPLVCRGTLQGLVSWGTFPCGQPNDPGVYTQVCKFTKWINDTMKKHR
# V-ATPase pH SP = modulates yeast V-ATPase proton transport; shares compounds with V-ATPase pH; S. cerevisiae pHLuorin cytosolic pH; response, % at 10 µM; hit rate 2% among 980; AID 602197; in the data active = response above about 24%
# KLK7 act conf = proKLK7 activation, confirmation. shares compounds with proKLK7 act. purified proKLK7, EDANS-DABCYL substrate fluorescence; scaled: vehicle 0, mature enzyme 100. activation, % at 7 µM. hit rate 68% among 3,200. AID 686949;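 active = activation, as change over the incubation, above the mean of all tested compounds plus 3 SD, cut at about 13% in these data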
# EDANS interfere = fluorescence interference counter-screen for KLK7 activators; EDANS-DABCYL substrate fluorescence interference, no enzyme, 4 h; solvent 0%, active enzyme control 100%; activation, % at 7 µM; shares compounds with proKLK7 act; AID 686952; hit rate 80% among 3,200;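 active = activation above the all-compound mean plus 3 SD, ignoring values outside control-based bounds, cut at about 4.8% in these data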;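 also: value is the 4 h activation minus the activation read at time zero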
# Numbers stand for hits; - = inactive; ? = inconclusive; . = no result given; + = active, no number. Most compounds without a hit are left out; they make up all but 1.9% or so of the library.
SMILES,MIN6 prolif,V-ATPase pH,CR mimetic SO,T cell HTS,Rce1 inhib,proKLK7 act,V-ATPase pH SP,KLK7 act conf,EDANS interfere
O=C(c1cc(-c2ccco2)nc2ccccc12)N1CCN(Cc2ccccc2)CC1,-,-,-,-,.,-,.,.,.
CNC(=O)C(C)N1c2cccc3cccc(c23)S1(=O)=O (stereo unspecified),-,-,-,-,-,14.8,.,-,13.2
O=C(O)c1ccccc1-c1ncc(-c2ccccc2)o1,-,-,-,-,-,-,.,.,.
O=C(Nc1cccc(NC(=O)c2ccccc2Cl)c1)c1ccco1,-,-,-,-,-,-,.,.,.
COc1ccc(-c2cccc(-c3cc(=O)oc4cc(OC)c(OC)c(OC)c34)c2)cc1,.,8.2,-,.,.,-,-,.,.
O=C(CN1CCOCC1)NNC(=O)c1ccc(Cl)cc1,-,-,-,-,.,-,.,.,.
CC(Sc1nccn1C)C(=O)c1ccc(Br)cc1 (stereo unspecified),-,-,-,-,-,-,.,.,.
COc1ccc(C(=O)COC(=O)/C=C/c2ccccc2[N+](=O)[O-])cc1,-,13.7,-,-,.,-,-,.,.
O=C(Cc1ccc(Cl)cc1)NCCCNC(=O)c1cccnc1,-,-,-,-,-,-,.,.,.
N=C1/C(=C/c2cccn2Cc2ccc(F)cc2)C(=O)N=C2SC=CN12,-,11,-,-,-,28,-,-,5.6
COc1ccc(NC(=O)c2cc(=O)[nH]c3ccccc23)cc1,-,-,-,-,-,-,.,.,.
Cc1cc(C)cc(NC(=O)c2ccc([N+](=O)[O-])o2)c1,-,-,.,.,-,-,.,.,.
COc1ccc(S(=O)(=O)c2cnc3ccc(OC)cc3c2N2CCC3(CC2)OCCO3)cc1,-,-,-,-,-,-,.,.,.
O=C(c1ccc([N+](=O)[O-])o1)N1CCN(c2nc3c(Cl)cccc3s2)CC1,-,10.0,-,-,-,-,23,.,.
CC(C)OCCCNC(=O)c1cc(-c2cccs2)nc2ccccc12,-,-,-,-,-,14.6,.,12.6,13.1
CC(NC(=O)c1ccc(F)cc1)C(=O)NC1=NCCS1 (stereo unspecified),-,-,-,-,-,-,-,.,.
Cc1onc(-c2ccccc2)c1C(=O)NC1CCCCC1C (stereo unspecified),.,9.2,.,.,.,-,-,.,.
CCN(CC)Cc1c(O)ccc2c(=O)c(Oc3ccccc3OC)c(C)oc12,-,-,-,-,-,89,.,65,69
CC(Oc1ccccc1)C(=O)NC1=NCCS1 (stereo unspecified),-,7.3,-,-,-,-,-,.,.
Cc1ccsc1CN1CC(=O)N(c2c(C)cccc2C)C1=S,-,7.4,-,-,-,-,-,.,.
Cc1nn(CC2CC2)c(=O)n1-c1ccc(Cl)cc1,-,-,-,-,-,-,-,.,.
COc1ccc(-c2cc(C(=O)NCCCN3CCCC3=O)c3ccccc3n2)cc1,-,12,-,-,+,35,-,29,31
Cc1nn(-c2ccc(Cl)cc2)c(=O)c2c(C)noc12,-,-,-,-,-,-,-,.,.
NS(=O)(=O)c1ccc(NN=C2CCN(Cc3ccccc3)CC2)c([N+](=O)[O-])c1,-,16,-,-,-,-,-,.,.
O=C(NCc1ccco1)Nc1ccc(OC(F)(F)F)cc1,-,-,-,-,-,-,.,.,.
CCN1c2ccccc2-c2nc3ccccc3n2C1c1cccnc1 (stereo unspecified),-,-,-,-,?,-,.,.,.
O=C(Oc1ccc2ccc(=O)oc2c1)c1cccs1,-,25,-,-,-,581,-,789,771
CC(=O)c1cccc(Nc2nc(-c3ccccc3)nc3ccccc23)c1,-,-,-,-,-,-,.,.,.
Cc1nn(CC2CC2)c(=O)n1-c1ccc(C(C)C)cc1,-,-,-,-,-,-,.,.,.
